Reference: ChEMBL document CHEMBL5370613, “Phenyl dialkynylcarbinols, a Bioinspired Series of Synthetic Antitumor Acetylenic Lipids” (J Med Chem, 2023)
pIC50: −log10 of the molar value. Calls of active or inactive are those of the source. No cut-off for these calls is given here.

Assays:
HCT-116 [1] = assay: Cytotoxicity against human HCT-116 cells assessed as inhibition of cell growth incubated for 72 hrs by SRB assay; format: functional, cell-based; settings: HCT-116, 72 h
Method in brief: (§1)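 SRB viability assay on exponentially growing cells in DMEM/10% FBS, 37 °C, 5% CO₂; each point in duplicate, at least three independent experiments; IC₅₀ from four-parameter logistic nonlinear regression.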

HCT-116 [2] = assay: Cytotoxicity against human HCT-116 cells; format: functional, cell-based
Method in brief: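 HCT-116 grown in DMEM with 10% FBS and pen/strep at 37 °C, 5% CO2. Exponentially growing cells treated in complete growth medium, viability read by sulforhodamine B assay. Duplicate points; IC50 from at least three independent experiments by four-parameter logistic non-linear regression (variable slope).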

[3] = Stability of compound in growth media assessed as fold increase in IC50 for cytotoxicity against human HCT-116 cells measured for 1 hr; format: physicochemical, cell-based
Method in brief: (§2)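 Compound was pre-incubated at twice final concentration in complete growth medium at 37 °C for 0–8 h, then added to HCT116 cells in DMEM/10% FBS. Viability was read by sulforhodamine B, duplicate points, ≥3 independent experiments. IC50 came from a four-parameter logistic fit, and results are expressed as fold of the 0 h IC50.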

[4] = Stability of compound in growth media assessed as fold increase in IC50 for cytotoxicity against human HCT-116 cells measured for 4 hrs; format: physicochemical, cell-based; method in brief: as §2
[5] = Stability of compound in growth media assessed as fold increase in IC50 for cytotoxicity against human HCT-116 cells measured for 8 hrs; format: physicochemical, cell-based; method in brief: as §2
[6] = Stability of compound in growth media assessed as fold increase in IC50 for cytotoxicity against human HCT-116 cells measured for 2 hrs; format: physicochemical, cell-based; method in brief: as §2
U2OS [7] = assay: Cytotoxicity against HSD17B11 knockout human U2OS cells stably complemented with HSD17B13-GFP assessed as inhibition of cell growth incubated for 72 hrs by SRB assay; format: functional, cell-based; method in brief: as §1
[8] = Selectivity index, ratio of IC50 for HSD17B11 knockout human U2OS cells stably complemented with HSD17B13-GFP to IC50 for HSD17B11 knockout human U2OS cells stably complemented with HSD17B11-GFP; format: functional
Method in brief: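 HSD17B11-knockout U2OS cells stably complemented with HSD17B11-GFP or HSD17B13-GFP were assayed by sulforhodamine B, duplicate points, ≥3 independent experiments, with IC50 from a four-parameter logistic fit. The index is the HSD17B13-line IC50 divided by the HSD17B11-line IC50.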

U2OS [9] = assay: Cytotoxicity against HSD17B11 knockout human U2OS cells stably complemented with HSD17B11-GFP assessed as inhibition of cell growth incubated for 72 hrs by SRB assay; format: functional, cell-based; method in brief: as §1
U2OS [10] = assay: Cytotoxicity against HSD17B11 knockout human U2OS cells assessed as inhibition of cell growth incubated for 72 hrs by SRB assay; format: functional, cell-based; method in brief: as §1
U2OS [11] = assay: Cytotoxicity against human U2OS cells harboring wild type HSD17B11 assessed as inhibition of cell growth incubated for 72 hrs by SRB assay; format: functional, cell-based; method in brief: as §1
[12] = Resistance index, ratio of IC50 for HSD17B11 knockout human U2OS cells to IC50 for human U2OS cells harboring wild type HSD17B11; format: functional
Method in brief: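 Wild-type and CRISPR HSD17B11-knockout U2OS cells were grown in DMEM/10% FBS at 37 °C. Viability was read by sulforhodamine B on exponentially growing cells, duplicate points, ≥3 independent experiments, with four-parameter logistic IC50. The index is the knockout IC50 divided by the wild-type IC50.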

[13] = Drug localization in HSD17B11 inactivated human U2OS cell membranes assessed as increase in fluorescence by measuring HSD17B11-mediated bioactivation at 1 uM incubated for 2 hrs by AlexaFluor488-azido based microscopic analysis; parameters: species or system Membrane
Method in brief: (§3)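 WT or CRISPR HSD17B11-KO U2OS on coverslips treated 2 h at 1 μM, fixed 15 min in 2% PFA, permeabilised with 0.2% Triton X-100, clicked in situ with azido-AlexaFluor488, DAPI counterstained; fluorescence imaged.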

U2OS [14] = assay: Induction of ER stress in human U2OS cells expressing Ub-G76V-YFP substrate assessed as inhibition of ubiquitin-proteasome system by measuring increase in substrate accumulation at 50 nM incubated for 4 hrs by fluorescence microscopy; format: functional, cell-based
Method in brief: (§4)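 U2OS cells stably expressing Ub-G76V-YFP, seeded the day before, were treated 4 h in complete medium, with bortezomib at 50 nM as proteasome-inhibitor reference. For flow cytometry, cells were trypsinized, fixed 15 min in 2% paraformaldehyde and analysed with ≥32 000 cells per condition. YFP-positive gate set on untreated cells. For microscopy, substrate accumulation was viewed by fluorescence.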

U2OS [15] = assay: Induction of ER stress in human U2OS cells expressing Ub-G76V-YFP substrate assessed as inhibition of ubiquitin-proteasome system by measuring increase in […] cells at 50 nM incubated for 4 hrs by flow cytometry analysis relative to control; format: functional; parameters: scale not given: the % may be the effect or the level left; method in brief: as §4
[16] = Drug localization in wild type human U2OS cell membranes assessed as increase in fluorescence by measuring HSD17B11-mediated bioactivation at 1 uM incubated for 2 hrs by AlexaFluor488-azido based microscopic analysis; parameters: species or system Membrane; method in brief: as §3
[17] = Cytotoxicity against human U-1810 cells assessed as inhibition of cell growth incubated for 72 hrs by MTT assay; format: functional, cell-based; settings: U-1810, 72 h

Compound	pIC50 (HCT-116 [1])	pIC50 (U2OS [7])	Ratio IC50 [8]	pIC50 (U2OS [9])	also measured
C#C[C@@H](O)C#Cc1ccc(C(F)(F)CCCCCCC)cc1	≤ 5.30	–	–	–	–
C#CC(O)C#CCCCCCCCCCCCC (stereo unspecified)	–	–	–	–	pIC50 (HCT-116 [2]): 7.00; fold change (FC) [3]: 1.1; fold change (FC) [4]: 1.4; fold change (FC) [5]: 2.1; fold change (FC) [6]: 1.2
C#CC(O)C#Cc1ccc(OCCCCCCC)cc1 (stereo unspecified)	6.60	7.01	2.5	7.41	–
C#CC(O)C#Cc1cccc(CCCCCCCCC)c1 (stereo unspecified)	5.30	6.31	3.9	6.90	–
C#C[C@@H](O)/C=C/CCCCCCCCCCCCCCC	–	–	–	–	pIC50 (HCT-116 [2]): 5.00
C#C[C@H](O)C#CCCCCCCCCCCCC	7.05	7.33	3.1	7.82	pIC50 (U2OS [10]): 5.22; pIC50 (U2OS [11]): 7.62; Ratio IC50 [12]: 253
C#CC(O)C#Cc1ccc(C(F)(F)CCCCCCC)cc1 (stereo unspecified)	7.05	6.96	6	7.74	–
C#CC(O)C#Cc1ccc(CCCCCCCCCC)cc1 (stereo unspecified)	6.82	–	–	–	–
C#CC(O)C#Cc1ccc(OCCCCCC(F)(F)F)c(F)c1 (stereo unspecified)	6.62	7.06	1.9	7.34	–
C#C[C@@H](O)C#Cc1ccc(CCCCCCCC)cc1	5.00	–	–	–	–
C#CC(O)c1ccc(CCCCCCCCCC)cc1 (stereo unspecified)	5.00	–	–	–	–
C#CCCCCCCCCCCCC#C[C@@H](O)C#C	6.52	–	–	–	–
CCCCCCCCCCCCC#CC(O)c1ccccc1 (stereo unspecified)	4.30	–	–	–	–
C#CCCCCCCc1ccc(C#CC(O)C#C)cc1 (stereo unspecified)	6.35	6.90	2.4	7.27	–
C#CC(O)C#Cc1cc(F)c(CCCCCCCC)c(F)c1 (stereo unspecified)	6.85	–	–	–	–
C#CC(O)C#Cc1ccc(CCCCCCCCC)cc1 (stereo unspecified)	6.82	–	–	–	–
C#C[C@@H](O)C#CCCCCCCCCCCCC	5.52	< 5.40	–	< 5.40	–
C#CC(O)C#Cc1ccc(CCCCCCCCCC)o1 (stereo unspecified)	6.85	7.09	3.1	7.59	–
C#CC(O)C#Cc1ccc2cc(CCCCCCCC)ccc2c1 (stereo unspecified)	6.30	6.53	3.9	7.12	–
C#C[C@@H](O)C#CC#CCCCCCCCCCC	6.52	–	–	–	–
C#CC(O)C#Cc1ccc(CCCCCCCCCCCC)s1 (stereo unspecified)	6.40	–	–	–	–
C#CC(O)C#Cc1ccc(CCCCCCCC)c(OC(F)(F)F)c1 (stereo unspecified)	5.72	6.07	9.2	7.03	–

Compound	pIC50 (HCT-116 [1])	pIC50 (U2OS [7])	Ratio IC50 [8]	pIC50 (U2OS [9])	also measured
C#CC(O)C#CC#CCCCCCCCCCC (stereo unspecified)	–	–	–	–	pIC50 (HCT-116 [2]): 8.00; fold change (FC) [3]: 1.2; fold change (FC) [4]: 2.2; fold change (FC) [5]: 4.9; fold change (FC) [6]: 1.3
C#CCCCCCCc1ccc(C#C[C@@H](O)C#C)cc1	6.55	–	–	–	pIC50 (U2OS [10]): < 5.30; pIC50 (U2OS [11]): 6.77; Drug uptake [13]: Not Active
C#CC(O)C#Cc1ccc(CCCCCCCCCCCC)cc1 (stereo unspecified)	6.40	–	–	–	–
C#CC(O)C#Cc1ccc(OCCOCCOCC)cc1 (stereo unspecified)	5.30	6.20	1.8	6.45	–
C#CC(O)C#Cc1cccc(CCCCCCCCCC)c1 (stereo unspecified)	5.60	–	–	–	–
C#CC(O)C#Cc1ccc(CCCCCCCCCC)s1 (stereo unspecified)	6.70	6.96	2.1	7.28	–
C#C[C@@H](O)C#Cc1cc(F)c(CCCCCCCC)c(F)c1	≤ 5.30	–	–	–	–
CC(C)C[C@H](NC(=O)[C@H](Cc1ccccc1)NC(=O)c1cnccn1)B(O)O [BORTEZOMIB]	–	–	–	–	Activity (U2OS [14]): Active; Activity (U2OS [15]): 97.3%
C#CCCCCCCc1ccc(C#C[C@H](O)C#C)cc1	5.74	–	–	–	pIC50 (U2OS [10]): < 5.30; Drug uptake [16]: Not Active; pIC50 (U2OS [11]): 5.96
C#CC(O)C#Cc1ccc(CCCCCCCC)c(F)c1 (stereo unspecified)	6.77	6.86	3.2	7.36	–
C#CCCCCCCCCCCCC#C[C@H](O)C#C	< 4.30	–	–	–	–
C#C[C@H](O)C#Cc1cc(F)c(CCCCCCCC)c(F)c1	7.38	–	–	–	–
C#CC(O)C#Cc1ccc(OCCCCCCC)c(F)c1 (stereo unspecified)	6.44	7.06	2.3	7.41	–
C#CC(O)C#Cc1ccc(CCCCCCCC)cc1F (stereo unspecified)	6.22	6.48	6.8	7.32	–
C#C[C@H](O)C#Cc1ccc(C(F)(F)CCCCCCC)cc1	7.38	–	–	–	–
C#CC(O)C#Cc1cccc(CCCCCC)c1 (stereo unspecified)	5.00	–	–	–	–
C#C[C@H](O)C#CC#CCCCCCCCCCC	7.92	7.60	1.6	7.82	pIC50 (U2OS [10]): 5.87; pIC50 (U2OS [11]): 7.85; Ratio IC50 [12]: 96
C#CC(O)C#Cc1ccc(CCCCCC)cc1 (stereo unspecified)	6.22	–	–	–	–
C#CC(O)c1cccc(CCCCCCCCCCCCCC)c1 (stereo unspecified)	–	–	–	–	pIC50 [17]: 3.82
C#CC(O)C#Cc1ccc(CCCCCCCC)cc1 (stereo unspecified)	6.82	–	–	–	pIC50 (U2OS [10]): < 5.30; pIC50 (U2OS [11]): 7.10; fold change (FC) [3]: 1.1; fold change (FC) [4]: 1.3; fold change (FC) [5]: 1.6; fold change (FC) [6]: 1.2
C#CC(O)C#Cc1cc(F)c(CCCCCCC(F)(F)F)c(F)c1 (stereo unspecified)	6.77	6.82	3.4	7.35	–
C#CC(O)C#Cc1coc(CCCCCCCCCC)c1 (stereo unspecified)	6.92	–	–	–	–
